Measurements collected from several papers.
Compare with care: the assays were run in different laboratories.
Target: Ribosomal protein S6 kinase beta-1 (RPS6KB1, Homo sapiens, UniProt P23443)

SMILES	assay	setting	quantity	value
CCN(CC)CCNC(=O)c1c(C)[nH]c(/C=C2\C(=O)Nc3ccc(F)cc32)c1C	enzyme activity, inhibitor	0.3 µM	inhibition	30%
CNc1cccc2cc(C(=O)Nc3ccc(C(=O)O)cc3)c(=O)[nH]c12	enzyme activity, inhibitor	10 µM	inhibition	9%
O=C1Nc2ccc(Cl)cc2C1=Cc1cc(Cl)c(O)c(Cl)c1	cell-free assay	0.5 µM	remaining signal	91%
CSc1cccnc1N1CCN(Cc2nc3ccccc3[nH]2)CC1	cell-free assay, competition with immobilised ligand	1 µM	remaining binding	87%
CN(c1ncccc1CNc1nc(Nc2ccc3c(c2)CC(=O)N3)ncc1C(F)(F)F)S(C)(=O)=O	enzyme activity, inhibitor	1 µM	inhibition	26.4%
C[C@@H]1CN(c2cc(-c3nn(C)c4ccc(OC5(C)CC5)cc34)ncn2)C[C@H](C)O1	cell-free assay, competition with immobilised ligand	1 µM	remaining binding	100%
CC(C)c1ccc(NC(=O)c2cccs2)c(-c2nc3ccccc3[nH]c2=O)c1	enzyme activity, inhibitor	1 µM	activity vs control	93%
CNCc1ccccc1-c1csc([C@@H](C)Nc2nc(C)nc3cc(OC)c(OC)cc23)c1	cell-free assay, competition with immobilised ligand	1 µM	remaining binding	86%
O=C1NC(=O)c2cc(Nc3ccc(F)cc3)c(Nc3ccc(F)cc3)cc21	cell-free assay	0.5 µM	remaining signal	95.5%
c1ccc(N2CCN(Cc3nc4ccccc4[nH]3)CC2)nc1	binding, competition with immobilised ligand	1 µM	remaining binding	97%
CC/C(=N\NC(=O)NCc1cccc(O)c1)c1ccc(O)c(C)c1O	enzyme activity, inhibitor	0.1 µM	inhibition	77.8%
O=S(=O)(NCCNC/C=C/c1ccc(Br)cc1)c1cccc2cnccc12	cell-free assay	0.5 µM	remaining signal	25.6%
CCCS(=O)(=O)Nc1ccc(F)c(C(=O)c2c[nH]c3ncc(-c4ccc(Cl)cc4)cc23)c1F	enzyme activity, inhibitor	1 µM	inhibition	< 10%
COc1cc2ncnc(Nc3ccc(Oc4ccccc4)cc3C)c2cc1OC	enzyme activity, inhibitor	1 µM	inhibition	-2%
Cn1cncc1C1=CN(c2ncnc3[nH]cnc23)CCS1	enzyme activity, inhibitor, radiometric	50 nM	inhibition	14%
Cc1ccc(-n2nc(C(C)(C)C)cc2NC(=O)Nc2ccc(OCCN3CCOCC3)c3ccccc23)cc1	enzyme activity, inhibitor	10 µM	inhibition	39%
O=C(NCCCC1CCCCC1)c1ccc(CNC(=O)c2cnn(-c3ccccc3)c2C(F)(F)F)cc1	cell-free assay, competition with immobilised ligand	0.1 µM	remaining binding	96%
CNC(=O)c1cc(Oc2ccc(NC(=O)Nc3ccc(Cl)c(C(F)(F)F)c3)cc2)ccn1	cell-free assay	0.5 µM	remaining signal	91.4%
COc1cccc(CNC(=O)c2nc3scc(COCc4ccc(C(=O)O)cc4)c3c(=O)[nH]2)c1	cell-free assay, competition with immobilised ligand	1 µM	remaining binding	96.1%
CN(C)C1CCN(CC#Cc2nn(C3CCCC3)c3nc(NCc4ccccc4)ncc23)C1 (centres unmarked)	enzyme activity, inhibitor, FRET	0.1 µM	inhibition	6%
